Laboratory results from the M2OR odorant receptor database.

What was measured:
Conditions in all cases: stereoisomer not certain
OR10A3 (Homo sapiens) = target: T1, OR10A3 (Homo sapiens) (UniProt P58181)
T1 sequence (whole entry): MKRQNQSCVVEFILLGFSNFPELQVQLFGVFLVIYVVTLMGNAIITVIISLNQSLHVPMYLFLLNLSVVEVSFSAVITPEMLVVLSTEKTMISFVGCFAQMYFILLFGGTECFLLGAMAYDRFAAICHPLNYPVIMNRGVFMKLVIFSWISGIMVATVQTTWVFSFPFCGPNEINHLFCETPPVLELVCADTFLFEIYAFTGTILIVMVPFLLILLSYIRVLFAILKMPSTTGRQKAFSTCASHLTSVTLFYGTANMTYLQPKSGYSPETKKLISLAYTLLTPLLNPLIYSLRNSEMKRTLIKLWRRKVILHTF
In short: (§1)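 Transient luciferase assays in mammalian cell lines were common, though methods varied by source. The values come from published papers and their supplementary material, with extra details from the original authors when needed. Responsive refers to a measured signal the original authors judged statistically different from baseline, and non-responsive (inactive) to the remainder.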

OR10A4 (Homo sapiens) = target: T2, OR10A4 (Homo sapiens) (UniProt Q9H209)
T2 sequence (whole entry): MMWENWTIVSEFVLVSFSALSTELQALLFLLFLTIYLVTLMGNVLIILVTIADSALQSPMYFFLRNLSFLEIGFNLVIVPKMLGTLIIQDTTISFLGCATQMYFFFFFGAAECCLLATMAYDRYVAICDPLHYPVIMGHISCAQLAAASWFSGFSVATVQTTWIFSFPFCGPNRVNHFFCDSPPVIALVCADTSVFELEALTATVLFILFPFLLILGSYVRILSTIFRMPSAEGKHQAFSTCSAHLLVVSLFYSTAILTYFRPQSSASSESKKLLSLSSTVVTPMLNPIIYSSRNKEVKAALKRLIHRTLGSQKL
In short: as §1

OR10A5 (Homo sapiens) = target: T3, OR10A5 (Homo sapiens) (UniProt Q9H207)
T3 sequence (whole entry): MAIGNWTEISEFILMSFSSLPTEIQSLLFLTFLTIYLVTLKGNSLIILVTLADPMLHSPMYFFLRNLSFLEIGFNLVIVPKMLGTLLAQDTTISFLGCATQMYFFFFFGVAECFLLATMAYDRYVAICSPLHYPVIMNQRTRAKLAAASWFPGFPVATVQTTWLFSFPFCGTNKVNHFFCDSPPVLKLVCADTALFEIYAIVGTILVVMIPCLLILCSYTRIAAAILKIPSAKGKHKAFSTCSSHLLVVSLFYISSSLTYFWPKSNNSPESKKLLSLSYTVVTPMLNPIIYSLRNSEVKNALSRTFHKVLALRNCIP
In short: as §1

OR10A6 (Homo sapiens) = target: T4, OR10A6 (Homo sapiens) (UniProt Q8NH74)
T4 sequence (whole entry): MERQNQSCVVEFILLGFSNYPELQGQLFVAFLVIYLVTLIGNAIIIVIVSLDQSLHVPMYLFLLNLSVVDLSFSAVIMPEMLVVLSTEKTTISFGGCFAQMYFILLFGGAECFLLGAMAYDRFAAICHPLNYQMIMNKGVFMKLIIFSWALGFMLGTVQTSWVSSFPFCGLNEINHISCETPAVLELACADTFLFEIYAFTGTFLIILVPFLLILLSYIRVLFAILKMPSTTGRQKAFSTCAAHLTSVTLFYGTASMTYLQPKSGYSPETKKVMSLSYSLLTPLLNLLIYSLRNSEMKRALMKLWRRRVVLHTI
In short: as §1

OR10A7 (Homo sapiens) = target: T5, OR10A7 (Homo sapiens) (UniProt Q8NGE5)
T5 sequence (whole entry): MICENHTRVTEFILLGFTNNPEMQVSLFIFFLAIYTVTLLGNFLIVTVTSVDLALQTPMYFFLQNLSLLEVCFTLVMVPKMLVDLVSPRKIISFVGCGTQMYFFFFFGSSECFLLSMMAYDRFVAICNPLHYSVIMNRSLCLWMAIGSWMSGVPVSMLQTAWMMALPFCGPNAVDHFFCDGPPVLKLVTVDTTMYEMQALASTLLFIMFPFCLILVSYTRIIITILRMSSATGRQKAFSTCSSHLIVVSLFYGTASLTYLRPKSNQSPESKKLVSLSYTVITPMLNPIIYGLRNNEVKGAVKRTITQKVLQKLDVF
In short: as §1

OR10AD1 (Homo sapiens) = target: T6, OR10AD1 (Homo sapiens) (UniProt Q8NGE0)
T6 sequence (whole entry): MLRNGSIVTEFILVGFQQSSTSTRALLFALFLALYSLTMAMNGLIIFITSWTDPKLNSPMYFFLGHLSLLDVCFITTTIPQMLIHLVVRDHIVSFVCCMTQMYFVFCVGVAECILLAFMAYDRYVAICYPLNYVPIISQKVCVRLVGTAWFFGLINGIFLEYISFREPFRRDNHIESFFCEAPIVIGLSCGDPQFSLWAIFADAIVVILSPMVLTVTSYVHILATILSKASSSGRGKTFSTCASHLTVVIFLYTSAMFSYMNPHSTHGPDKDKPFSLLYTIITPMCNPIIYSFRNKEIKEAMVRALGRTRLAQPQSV
In short: as §1

OR10AG1 (Homo sapiens) = target: T7, OR10AG1 (Homo sapiens) (UniProt Q8NH19)
T7 sequence (whole entry): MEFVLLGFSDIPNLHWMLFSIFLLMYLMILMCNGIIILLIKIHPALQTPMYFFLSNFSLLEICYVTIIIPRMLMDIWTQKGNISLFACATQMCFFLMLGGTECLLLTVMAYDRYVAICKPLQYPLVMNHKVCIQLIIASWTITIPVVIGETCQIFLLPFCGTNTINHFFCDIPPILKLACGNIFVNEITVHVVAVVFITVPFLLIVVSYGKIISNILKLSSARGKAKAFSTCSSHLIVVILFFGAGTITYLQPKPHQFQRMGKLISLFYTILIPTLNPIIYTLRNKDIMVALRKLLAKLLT
In short: as §1

OR10C1 (Homo sapiens) = target: T8, OR10C1 (Homo sapiens) (UniProt Q96KK4)
T8 sequence (whole entry): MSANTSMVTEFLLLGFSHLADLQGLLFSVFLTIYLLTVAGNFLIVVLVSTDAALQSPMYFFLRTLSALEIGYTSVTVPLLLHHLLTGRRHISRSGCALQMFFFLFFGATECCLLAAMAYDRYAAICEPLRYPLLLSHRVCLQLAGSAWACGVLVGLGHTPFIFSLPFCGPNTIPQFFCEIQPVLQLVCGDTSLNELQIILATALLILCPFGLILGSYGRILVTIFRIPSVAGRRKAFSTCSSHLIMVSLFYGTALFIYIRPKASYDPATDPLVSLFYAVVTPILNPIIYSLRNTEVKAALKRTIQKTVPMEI
In short: as §1

OR10D3 (Homo sapiens) = target: T9, OR10D3 (Homo sapiens) (UniProt Q8NH80)
T9 sequence (whole entry): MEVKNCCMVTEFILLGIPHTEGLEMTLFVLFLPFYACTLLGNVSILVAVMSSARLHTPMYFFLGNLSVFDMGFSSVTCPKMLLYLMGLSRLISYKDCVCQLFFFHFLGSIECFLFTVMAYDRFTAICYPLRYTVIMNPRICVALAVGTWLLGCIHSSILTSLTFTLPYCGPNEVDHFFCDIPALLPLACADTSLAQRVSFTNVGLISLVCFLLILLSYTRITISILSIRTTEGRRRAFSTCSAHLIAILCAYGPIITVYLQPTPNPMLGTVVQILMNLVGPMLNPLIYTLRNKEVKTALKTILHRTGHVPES
In short: as §1

Measured: odorant receptor agonist call;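 note: active if original authors judged signal statistically different from baseline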

CCC(S)C(C)CO (centres undefined)
inactive: all assays above
